ChEMBL document CHEMBL4425096, “Synthesis and Biological Evaluation of 4-Anilino-quinazolines and -quinolines as Inhibitors of Breast Cancer Resistance Protein (ABCG2)” (J Med Chem, 2016)

Columns and labels:
[1] = molecular target: T1, Broad substrate specificity ATP-binding cassette transporter ABCG2 (Homo sapiens, UniProt Q9UNQ0); test: Inhibition of c-terminal GFP-tagged human ABCG2 expressed in MDCK2 cells preincubated for 30 mins before Pheophorbide A addition by Pheophorbide A assay; assay type: cell-based
T1 sequence (Q9UNQ0 whole entry): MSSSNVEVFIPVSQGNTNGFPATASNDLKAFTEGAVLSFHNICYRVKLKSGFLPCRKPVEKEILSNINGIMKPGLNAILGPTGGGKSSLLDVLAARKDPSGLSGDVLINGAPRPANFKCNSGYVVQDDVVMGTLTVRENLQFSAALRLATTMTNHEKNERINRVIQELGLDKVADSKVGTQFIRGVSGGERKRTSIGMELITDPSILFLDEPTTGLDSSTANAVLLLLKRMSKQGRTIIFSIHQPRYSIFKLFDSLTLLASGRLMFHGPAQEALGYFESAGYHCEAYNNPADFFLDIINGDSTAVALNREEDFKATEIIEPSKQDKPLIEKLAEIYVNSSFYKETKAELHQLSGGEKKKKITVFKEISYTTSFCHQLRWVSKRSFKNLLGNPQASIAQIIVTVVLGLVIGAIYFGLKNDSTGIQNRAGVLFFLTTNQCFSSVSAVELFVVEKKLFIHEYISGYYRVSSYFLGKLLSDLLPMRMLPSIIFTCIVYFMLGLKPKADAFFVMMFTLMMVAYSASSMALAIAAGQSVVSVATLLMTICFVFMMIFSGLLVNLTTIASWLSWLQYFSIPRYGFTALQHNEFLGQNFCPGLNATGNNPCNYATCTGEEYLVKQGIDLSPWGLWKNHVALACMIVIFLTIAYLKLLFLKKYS

[2] = molecular target: T1, Broad substrate specificity ATP-binding cassette transporter ABCG2; test: Inhibition of c-terminal GFP-tagged human ABCG2 expressed in MDCK2 cells preincubated for 30 mins before Hoechst 33342 addition by Hoechst 33342 accumulation assay; assay type: cell-based
Procedure, shortened: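 MDCK II cells transfected with human ABCG2 fused C-terminally to GFP, washed in Krebs-HEPES buffer pH 7.0; ~30,000 cells/well, compound 30 min at 37 °C. 6 µM Hoechst 33342 solution added, fluorescence (ex 355/em 460 nm) every 60 s to 120 min. Final methanol ≤5%, DMSO ≤0.1%.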

[3] = tested on: ABCG2; test: Therapeutic index, ratio of GI50 for intrinsic cytotoxicity against MDCK2 cells over-expressing human ABCG2 top IC50 for inhibition of c-terminal GFP-tagged human ABCG2 expressed in MDCK2 cells; assay type: toxicity, cell-based; conditions: dog, read-out: RatioGI50
Procedure, shortened: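 Ratio of MTT GI50 (72 h, MDCK II) to IC50 from the Hoechst 33342 accumulation assay.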

[4] = Intrinsic cytotoxicity against MDCK2 cells over-expressing human ABCG2 incubated for 72 hrs by MTT assay; assay type: ADME, cell-based, Canis lupus familiaris, MDCK-II; conditions: dog
Procedure, shortened: (§1)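 MDCK II cells incubated 72 h with compound dilutions, then MTT added; viability from formazan formation. […] Methanol (≤1.8%) and DMSO (≤1%) vehicle tested alone.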

[5] = Intrinsic cytotoxicity against parental MDCK2 cells incubated for 72 hrs by MTT assay; assay type: cell-based, Canis lupus familiaris, MDCK-II; conditions: dog; procedure, shortened: as §1
[6] = molecular target: ABCC1 (Homo sapiens, UniProt P33527); test: Inhibition of ABCC1 in human H69AR cells at 10 uM preincubated for 30 mins before calcein AM addition by calcein AM assay relative to CsA; assay type: cell-based; conditions: probe calcein AM
Procedure, shortened: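 H69AR cells (ABCC1-overexpressing) washed in Krebs-HEPES buffer pH 7.0; ~30,000 cells/well preincubated with compound 30 min at 37 °C, 5% CO2. Then 1.25 µM calcein AM solution added, fluorescence at ex 485/em 520 nm every 60 s for 60 min at 37 °C. Screened at 10 µM; activity expressed relative to cyclosporine A.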

[7] = molecular target: ABCB1 (Homo sapiens, UniProt P08183); test: Inhibition of ABCB1 in human A2780adr cells at 10 uM preincubated for 30 mins before calcein AM addition by calcein AM assay relative to CsA; assay type: cell-based; conditions: probe calcein AM
Procedure, shortened: (§2)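 A2780adr cells (ABCB1-overexpressing, doxorubicin-selected one passage every 10 passages) washed three times in Krebs-HEPES buffer pH 7.0; ~30,000 cells/well with compound dilutions, 30 min at 37 °C, 5% CO2. Calcein AM added (1.25 µM solution), fluorescence (ex 485/em 520 nm) read every 60 s for 60 min at 37 °C. Single-point screen at 10 µM relative to cyclosporine A; IC50 from full curves.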

[8] = molecular target: ATP-dependent translocase ABCB1 (Homo sapiens, UniProt P08183); test: Inhibition of ABCB1 in human A2780adr cells preincubated for 30 mins before calcein AM addition by calcein AM assay; assay type: cell-based; procedure, shortened: as §2
[9] = tested on: ABCG2; test: Therapeutic index, ratio of GI50 for intrinsic cytotoxicity against MDCK2 cells over-expressing human ABCG2 top IC50 for inhibition of c-terminal GFP-tagged human ABCG2 expressed in MDCK2 cells relative to Ko143; assay type: toxicity, cell-based; conditions: dog, read-out: TI

ATP-dependent translocase ABCB1, sequence (P08183 whole entry): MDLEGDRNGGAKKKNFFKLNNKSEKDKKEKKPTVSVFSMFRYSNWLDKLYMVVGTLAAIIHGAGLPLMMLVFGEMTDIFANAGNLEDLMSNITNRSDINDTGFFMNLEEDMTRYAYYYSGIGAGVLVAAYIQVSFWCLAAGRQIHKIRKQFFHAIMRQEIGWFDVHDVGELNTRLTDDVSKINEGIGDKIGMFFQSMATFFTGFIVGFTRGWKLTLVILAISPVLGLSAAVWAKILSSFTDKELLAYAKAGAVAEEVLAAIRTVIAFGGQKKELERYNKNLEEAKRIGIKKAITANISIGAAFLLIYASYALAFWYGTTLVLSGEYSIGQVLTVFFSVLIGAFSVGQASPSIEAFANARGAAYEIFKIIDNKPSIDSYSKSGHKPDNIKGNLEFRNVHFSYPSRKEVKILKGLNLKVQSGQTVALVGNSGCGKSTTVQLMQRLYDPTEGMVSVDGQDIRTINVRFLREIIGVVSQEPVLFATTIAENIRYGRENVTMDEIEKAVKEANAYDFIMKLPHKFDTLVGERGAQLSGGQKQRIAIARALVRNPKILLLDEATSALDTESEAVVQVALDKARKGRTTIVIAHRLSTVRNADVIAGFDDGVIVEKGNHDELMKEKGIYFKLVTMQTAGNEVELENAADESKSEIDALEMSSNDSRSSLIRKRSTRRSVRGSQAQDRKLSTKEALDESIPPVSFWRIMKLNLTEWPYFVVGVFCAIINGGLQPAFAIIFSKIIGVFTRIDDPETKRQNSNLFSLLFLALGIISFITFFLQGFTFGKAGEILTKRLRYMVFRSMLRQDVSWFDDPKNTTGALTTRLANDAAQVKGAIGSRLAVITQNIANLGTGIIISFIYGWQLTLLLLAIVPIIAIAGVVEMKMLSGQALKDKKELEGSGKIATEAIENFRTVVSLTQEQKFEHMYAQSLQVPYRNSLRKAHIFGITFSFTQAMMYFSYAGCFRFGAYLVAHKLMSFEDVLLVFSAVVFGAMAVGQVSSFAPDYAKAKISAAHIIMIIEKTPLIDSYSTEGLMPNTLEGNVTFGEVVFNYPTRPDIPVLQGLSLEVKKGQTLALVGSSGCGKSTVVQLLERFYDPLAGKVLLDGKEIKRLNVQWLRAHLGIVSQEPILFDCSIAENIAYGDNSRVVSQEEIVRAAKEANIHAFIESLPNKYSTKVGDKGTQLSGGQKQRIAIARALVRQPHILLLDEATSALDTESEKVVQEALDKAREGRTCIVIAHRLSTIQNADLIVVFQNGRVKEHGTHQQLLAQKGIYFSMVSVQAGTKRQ
ABCB1, sequence (P08183 whole entry): as above
ABCC1, sequence (P33527 whole entry): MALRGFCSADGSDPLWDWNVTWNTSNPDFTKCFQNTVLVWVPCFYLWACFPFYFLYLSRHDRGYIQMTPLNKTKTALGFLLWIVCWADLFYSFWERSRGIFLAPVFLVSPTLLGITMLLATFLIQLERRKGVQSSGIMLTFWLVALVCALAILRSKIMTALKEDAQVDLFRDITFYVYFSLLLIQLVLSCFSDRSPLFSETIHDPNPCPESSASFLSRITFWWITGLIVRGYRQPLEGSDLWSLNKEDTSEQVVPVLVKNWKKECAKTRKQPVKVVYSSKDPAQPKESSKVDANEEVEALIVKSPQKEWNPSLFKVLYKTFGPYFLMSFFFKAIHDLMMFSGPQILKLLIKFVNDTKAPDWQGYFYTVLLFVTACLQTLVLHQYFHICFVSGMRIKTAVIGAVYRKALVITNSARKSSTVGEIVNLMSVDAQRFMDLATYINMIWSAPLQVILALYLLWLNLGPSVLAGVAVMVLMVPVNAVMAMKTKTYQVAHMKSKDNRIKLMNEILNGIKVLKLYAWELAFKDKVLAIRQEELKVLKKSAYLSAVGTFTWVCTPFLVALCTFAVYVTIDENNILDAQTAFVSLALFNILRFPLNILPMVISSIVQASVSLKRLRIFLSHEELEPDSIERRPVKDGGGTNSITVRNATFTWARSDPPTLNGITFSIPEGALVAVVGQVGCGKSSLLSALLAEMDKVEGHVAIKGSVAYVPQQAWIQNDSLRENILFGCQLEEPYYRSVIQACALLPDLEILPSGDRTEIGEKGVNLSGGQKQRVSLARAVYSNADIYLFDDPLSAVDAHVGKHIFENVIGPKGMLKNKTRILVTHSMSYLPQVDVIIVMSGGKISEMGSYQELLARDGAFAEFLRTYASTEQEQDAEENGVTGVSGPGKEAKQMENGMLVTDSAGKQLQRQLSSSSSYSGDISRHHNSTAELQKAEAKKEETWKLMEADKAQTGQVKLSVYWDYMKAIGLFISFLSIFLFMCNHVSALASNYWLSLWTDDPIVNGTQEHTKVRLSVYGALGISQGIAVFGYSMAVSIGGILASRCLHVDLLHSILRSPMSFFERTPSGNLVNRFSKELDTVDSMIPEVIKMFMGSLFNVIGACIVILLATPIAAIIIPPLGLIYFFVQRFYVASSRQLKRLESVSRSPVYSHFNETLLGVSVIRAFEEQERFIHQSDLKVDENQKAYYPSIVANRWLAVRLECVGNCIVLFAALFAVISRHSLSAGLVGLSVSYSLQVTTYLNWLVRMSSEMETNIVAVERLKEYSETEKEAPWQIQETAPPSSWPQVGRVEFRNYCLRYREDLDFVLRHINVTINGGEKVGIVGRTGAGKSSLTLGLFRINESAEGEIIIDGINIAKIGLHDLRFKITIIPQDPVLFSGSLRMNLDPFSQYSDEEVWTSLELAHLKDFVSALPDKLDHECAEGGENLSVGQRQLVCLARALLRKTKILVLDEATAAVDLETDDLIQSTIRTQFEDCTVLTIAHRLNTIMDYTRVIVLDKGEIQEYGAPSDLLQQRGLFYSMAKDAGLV

Structure (SMILES)	IC50 [1]	IC50 [2]	selectivity ratio [3]	GI50 at 72 h [4]	GI50 at 72 h [5]	further results
COc1ccc(Nc2nc(-c3ccccc3)nc3ccccc23)cc1F	0.689 µM	0.872 µM	–	–	–	–
CC(C)(C)c1cccc(Nc2nc(-c3ccccc3)nc3ccccc23)c1	–	1.07 µM	–	–	–	–
COc1ccc2c3c([nH]c2c1)[C@H](CC(C)C)N1C(=O)[C@H](CCC(=O)OC(C)(C)C)NC(=O)[C@@H]1C3	–	–	–	11.1 µM	10.9 µM	–
Fc1cccc(Nc2cc(-c3ccccc3)nc3ccccc23)c1	–	2.13 µM	–	–	–	–
CSc1cccc(Nc2cc(-c3ccccc3)nc3ccccc23)c1	–	1.9 µM	–	–	–	inhibition at 10 µM [6]: > 25%; inhibition at 10 µM [7]: > 25%; IC50 [8]: 1.42 µM
O=S(=O)(F)c1ccc(Nc2nc(-c3ccccc3)nc3ccccc23)cc1	–	0.556 µM	–	–	–	–
O=[N+]([O-])c1cc(Nc2nc(-c3ccccc3)nc3ccccc23)ccc1O	0.113 µM	0.08 µM	655	52.4 µM	152 µM	selectivity ratio [9]: 13
COC(=O)c1ccc(Nc2nc(-c3ccccc3)nc3ccccc23)cc1	–	0.944 µM	–	–	–	inhibition at 10 µM [6]: > 25%
COc1cccc(Nc2cc(-c3ccccc3)nc3ccccc23)c1	–	0.951 µM	–	–	–	inhibition at 10 µM [7]: > 25%; IC50 [8]: 2.78 µM
O=C(O)c1ccc(Nc2nc(-c3ccccc3)nc3ccccc23)cc1	–	6.38 µM	–	–	–	inhibition at 10 µM [6]: > 25%
Clc1ccc(Nc2nc(-c3ccccc3)nc3ccccc23)cc1	–	0.83 µM	8.13	6.75 µM	14.8 µM	–
COc1ccc(Nc2nc(-c3ccccc3)nc3ccccc23)cc1OC	–	0.152 µM	148	22.5 µM	17 µM	inhibition at 10 µM [7]: > 25%; IC50 [8]: 1.86 µM
O=C(Nc1ccccc1C(=O)Nc1ccc(CCN2CCc3ccccc3C2)cc1)c1cnc2ccccc2c1	0.741 µM	0.704 µM	–	–	–	–

Further molecules by falling IC50 [2], results first:

IC50 [1]	IC50 [2]	Structure (SMILES)	selectivity ratio [3]	GI50 at 72 h [4]	GI50 at 72 h [5]	further results
–	5.65 µM	CC(C)(C)OC(=O)c1ccc(Nc2nc(-c3ccccc3)nc3ccccc23)cc1	–	–	–	–
–	1.63 µM	CC(=O)Nc1cccc(Nc2cc(-c3ccccc3)nc3ccccc23)c1	–	–	–	inhibition at 10 µM [6]: > 25%; inhibition at 10 µM [7]: > 25%; IC50 [8]: 0.66 µM
–	1.48 µM	Cc1ccc(Nc2nc(-c3ccccc3)nc3ccccc23)cc1	–	–	–	–
–	1.46 µM	Cc1cc(Nc2nc(-c3ccccc3)nc3ccccc23)ccc1I	–	–	–	–
–	1.19 µM	CSc1cccc(Nc2nc(-c3ccccc3)nc3ccccc23)c1	–	–	–	inhibition at 10 µM [6]: > 25%
–	1.15 µM	Cc1cccc(Nc2nc(-c3ccccc3)nc3ccccc23)c1	11.1	12.8 µM	24 µM	inhibition at 10 µM [7]: > 25%; IC50 [8]: 3 µM
–	1.06 µM	CC(C)(C)c1ccc(Nc2nc(-c3ccccc3)nc3ccccc23)cc1	–	–	–	–
–	1.06 µM	Fc1ccc(Nc2nc(-c3ccccc3)nc3ccccc23)cc1	27.4	29 µM	25.6 µM	–
–	0.846 µM	N#Cc1ccc(Nc2cc(-c3ccccc3)nc3ccccc23)cc1	–	–	–	inhibition at 10 µM [7]: > 25%; IC50 [8]: 4.74 µM
–	0.791 µM	Ic1cccc(Nc2nc(-c3ccccc3)nc3ccccc23)c1	–	4.75 µM	16.6 µM	–
0.513 µM	0.672 µM	C#Cc1cccc(Nc2nc(-c3ccccc3)nc3ccccc23)c1	–	–	–	–
–	0.612 µM	Ic1ccc(Nc2nc(-c3ccccc3)nc3ccccc23)cc1	15.1	9.25 µM	8.85 µM	–
0.405 µM	0.355 µM	Fc1cccc(Nc2nc(-c3ccccc3)nc3ccccc23)c1	48.5	17.2 µM	27.5 µM	–
0.202 µM	0.289 µM	COc1cc(Nc2nc(-c3ccccc3)nc3ccccc23)ccc1Br	–	–	–	–
0.224 µM	0.278 µM	CC(=O)Nc1cccc(Nc2nc(-c3ccccc3)nc3ccccc23)c1	46.4	12.9 µM	30.9 µM	–
0.304 µM	0.204 µM	Oc1ccc(Nc2nc(-c3ccccc3)nc3ccccc23)cc1	59.8	12.2 µM	26.9 µM	–
0.0845 µM	0.0699 µM	N#Cc1ccc(Nc2nc(-c3ccccc3)nc3ccccc23)cc1	113	7.96 µM	16.6 µM	–
